Measurements published in ChEMBL document CHEMBL2057170, “Synthesis and binding properties of new selective ligands for the nucleobase opposite the AP site” (Bioorg Med Chem, 2012).

Legend:
Type in all cases: nucleic-acid assay
[1] = test system: Nucleic Acid; test: Binding affinity to DNA 5'-d GCG TAC AP CAT GCG-3' 3'-d CGC ATG C GTA CGC-5' assessed as melting temperature pretreated for 5 mins in presence of 50 mM NaCl
How it was run: (§1)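 UV thermal denaturation at 260 nm used 4 µM duplex (AP = THF) with or without 20 µM ligand in 10 mM HEPES-NaOH pH 7.0, 50 mM NaCl. Samples were preheated 5 min at 80 °C, then slowly cooled. Melts ran 20–80 °C at 1 °C/min. Tm came from non-linear fitting; ΔTm = Tm(+) − Tm(−).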

[2] = test system: Nucleic Acid; test: Binding affinity to DNA 5'-d GCG TAC AP CAT GCG-3' 3'-d CGC ATG T GTA CGC-5' assessed as equilibrium association constant by SPR analysis in presence of 50 mM NaCl
How it was run: (§2)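 SPR on BIACORE3000. Hairpin duplexes carrying the AP site (THF) opposite X were 5'-biotin-labelled and immobilized in HBS-N (pH 7.4, 150 mM NaCl). Binding was run in 10 mM HEPES-NaOH pH 7.0 with 50 mM NaCl at 25 °C. Ligand 0.05–2.00 µM was injected at 20 µl/min for 300 s, then 120 s dissociation. Ka came from steady-state affinity analysis with a one-site fit.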

[3] = test system: Nucleic Acid; test: Binding affinity to DNA 5'-d GCG TAC AP CAT GCG-3' 3'-d CGC ATG T GTA CGC-5' assessed as melting temperature pretreated for 5 mins in presence of 50 mM NaCl; how it was run: as §1
[4] = test system: Nucleic Acid; test: Binding affinity to DNA 5'-d GCG TAC AP CAT GCG-3' 3'-d CGC ATG G GTA CGC-5' assessed as melting temperature pretreated for 5 mins in presence of 50 mM NaCl; how it was run: as §1
[5] = test system: Nucleic Acid; test: Binding affinity to DNA 5'-d GCG TAC AP CAT GCG-3' 3'-d CGC ATG A GTA CGC-5' assessed as melting temperature pretreated for 5 mins in presence of 50 mM NaCl; how it was run: as §1
[6] = test system: Nucleic Acid; test: Binding affinity to DNA 5'-d GCG TAC AP CAT GCG-3' 3'-d CGC ATG G GTA CGC-5' assessed as equilibrium association constant by SPR analysis in presence of 50 mM NaCl; how it was run: as §2
[7] = test system: Nucleic Acid; test: Binding affinity to DNA 5'-d GCG TAC AP CAT GCG-3' 3'-d CGC ATG C GTA CGC-5' assessed as equilibrium association constant by SPR analysis in presence of 50 mM NaCl; how it was run: as §2
[8] = test system: Nucleic Acid; test: Binding affinity to DNA 5'-d GCG TAC AP CAT GCG-3' 3'-d CGC ATG A GTA CGC-5' assessed as equilibrium association constant by SPR analysis in presence of 50 mM NaCl; how it was run: as §2
[9] = test system: Nucleic Acid; test: Binding affinity to DNA 5'-d GCG TAC AP CAT GCG-3' 3'-d CGC ATG T GTA CGC-5' assessed as melting temperature pretreated for 5 mins in presence of 100 mM NaCl
How it was run: (§3)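 UV thermal denaturation at 260 nm used 4 µM duplex (AP = THF) with or without 20 µM ligand in 10 mM HEPES-NaOH pH 7.0, 100 mM NaCl. Samples were preheated 5 min at 80 °C, then slowly cooled. Melts ran 20–80 °C at 1 °C/min. Tm came from non-linear fitting; ΔTm = Tm(+) − Tm(−).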

[10] = test system: Nucleic Acid; test: Binding affinity to DNA 5'-d GCG TAC AP CAT GCG-3' 3'-d CGC ATG C GTA CGC-5' assessed as melting temperature pretreated for 5 mins in presence of 100 mM NaCl; how it was run: as §3
[11] = test system: Nucleic Acid; test: Binding affinity to DNA 5'-d GCG TAC AP CAT GCG-3' 3'-d CGC ATG A GTA CGC-5' assessed as melting temperature pretreated for 5 mins in presence of 100 mM NaCl; how it was run: as §3
[12] = test system: Nucleic Acid; test: Binding affinity to DNA 5'-d GCG TAC AP CAT GCG-3' 3'-d CGC ATG G GTA CGC-5' assessed as melting temperature pretreated for 5 mins in presence of 100 mM NaCl; how it was run: as §3

Row | Tm [1] | Ka [2] | Tm [3] | Tm [4] | Tm [5] | Ka [6] | Ka [7] | Ka [8] | Tm [9] | Tm [10] | Tm [11] | Tm [12] | SMILES
1 | 33.8 °C | 0.053 ×10⁶ /M | 35.5 °C | 37.8 °C | 39.2 °C | 0.043 ×10⁶ /M | 0.063 ×10⁶ /M | 0.222 ×10⁶ /M |  |  |  |  | Cc1cn(CCCNCCCNCCCN)c(=O)[nH]c1=O
2 |  | 3.9 ×10⁶ /M |  |  |  | 0.087 ×10⁶ /M | 0.01 ×10⁶ /M | 0.057 ×10⁶ /M | 43.7 °C | 34.6 °C | 40.4 °C | 40.8 °C | NCCCNCCCNCCCn1cnc2c(N)ncnc21
3 | 32.6 °C | 0.001 ×10⁶ /M | 32.4 °C | 40.5 °C | 35.2 °C | 0.039 ×10⁶ /M | 0.002 ×10⁶ /M | 0.002 ×10⁶ /M |  |  |  |  | NCCCNCCCNCCCn1ccc(N)nc1=O
4 | 32.1 °C | 0.027 ×10⁶ /M | 33.9 °C | 36.4 °C | 39.1 °C | 0.001 ×10⁶ /M | 0.022 ×10⁶ /M | 0.045 ×10⁶ /M |  |  |  |  | NCCCNCCCNCCCn1ccc(=O)[nH]c1=O
5 |  | 0.08 ×10⁶ /M |  |  |  | 0.047 ×10⁶ /M | 6.3 ×10⁶ /M | 0.016 ×10⁶ /M | 38.1 °C | 40.8 °C | 40.4 °C | 40.9 °C | NCCCNCCCNCCCn1cnc2c(=O)[nH]c(N)nc21

Row | SMILES | Tm [1] | Ka [2] | Tm [3] | Tm [4] | Tm [5] | Ka [6] | Ka [7] | Ka [8] | Tm [9] | Tm [10] | Tm [11] | Tm [12]
6 | NCCCNCCCN |  | < 0.001 ×10⁶ /M |  |  |  |  |  |  |  |  |  | 
